ChEMBL document CHEMBL6134777, “Modulating polybasic character of galactose-based glycosylated antitumor ether lipids for enhanced cytotoxic response” (2025)
The source made the active and inactive calls. The rule behind the calls is not given here.

Experiments:
[1] = test system: DU-145; assay: Cytotoxicity against human DU-145 cells assessed as cell death up to 10 uM measured after 48 hrs; type: functional, cell-based
Procedure, shortened: (§1)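 DU-145 (5000 cells/well) or JIMT-1 (8000 cells/well) in DMEM with 10% FBS and penicillin/streptomycin. Plated cells rested 24 h, then received increasing drug concentrations (30 mM stock) for 48 h. Viability by PrestoBlue 10% v/v for 40-45 min, fluorescence ex 560/em 590 nm, blank-subtracted, relative to vehicle. Two independent experiments, five wells per concentration.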

[2] = test system: BT-474; assay: Cytotoxicity against human BT-474 cells assessed as cell death up to 10 uM measured after 48 hrs; type: functional, cell-based
Procedure, shortened: (§2)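 BT-474 cells in DMEM/F12 with 10% FBS plus penicillin/streptomycin, 37°C, 5% CO2. Seeded at 10,500 cells/well and left 24 h, then exposed to rising drug concentrations (stock 30 mM) for 48 h. Read-out: PrestoBlue (10% v/v), 40-45 min, fluorescence ex 560/em 590 nm. Values are blank-subtracted and expressed relative to vehicle-treated cells. Two independent experiments, five wells per concentration.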

[3] = test system: JIMT-1; assay: Cytotoxicity against human JIMT-1 cells assessed as cell death up to 10 uM measured after 48 hrs; type: functional, cell-based; procedure, shortened: as §1
[4] = test system: MIA PaCa-2; assay: Cytotoxicity against human MIAPaCa-2 cells assessed as cell death up to 10 uM measured after 48 hrs; type: functional, cell-based
Procedure, shortened: (§3)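 MIAPaCa-2 in DMEM with 10% FBS, 2.5% horse serum and penicillin/streptomycin, seeded at 7500 cells/well. After 24 h, treated 48 h with increasing drug concentrations from a 30 mM stock. PrestoBlue 10% v/v, 40-45 min, fluorescence 560/590 nm, blank-subtracted, relative to vehicle-treated cells. Two independent experiments, five wells per concentration.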

[5] = test system: JIMT-1; assay: Cytotoxicity against human JIMT-1 cells assessed as cell death at 6 to 10 uM measured after 48 hrs; type: functional, cell-based; details: dose 6-10 µM; procedure, shortened: as §1
[6] = test system: BT-474; assay: Cytotoxicity against human BT-474 cells assessed as cell death at 6 to 10 uM measured after 48 hrs; type: functional, cell-based; details: dose 6-10 µM; procedure, shortened: as §2
[7] = test system: DU-145; assay: Cytotoxicity against human DU-145 cells assessed as cell death measured after 48 hrs; type: functional; procedure, shortened: as §1
[8] = test system: HepG2; assay: Cytotoxicity against human HepG2 cells assessed as cell viability measured after 48 hrs by using PrestoBlue cell viability assay; type: functional
Procedure, shortened: (§4)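 DMEM with 10% FBS plus penicillin/streptomycin, 37°C, 5% CO2. Seeding per well: BxPC3 7500, COV362 7500, HEYC2 8000, HepG2 8000, MDA-MB-231 8000. After 24 h, drug added at increasing concentrations (30 mM stock) for 48 h. PrestoBlue 10% v/v for 40-45 min; fluorescence 560/590 nm, blank-subtracted, relative to vehicle. Two experiments, five wells each; CC50 by nonlinear regression.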

[9] = Cytotoxicity against human COV362 cells assessed as cell viability measured after 48 hrs by using PrestoBlue cell viability assay; type: functional; procedure, shortened: as §4
[10] = Cytotoxicity against human COV362 cells assessed as cell death at 8 uM measured after 48 hrs by using PrestoBlue cell viability assay; type: functional
Procedure, shortened: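 COV362 cells in DMEM with 10% FBS and penicillin/streptomycin at 37 °C and 5% CO₂, seeded at 7500 per well. After 24 h, exposed 48 h to increasing drug concentrations diluted from a 30 mM stock. PrestoBlue (10% v/v) added for 40-45 min, fluorescence read at ex 560/em 590 nm. Cell-free blanks subtracted, viability relative to vehicle. Two independent experiments, five wells per concentration.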

[11] = test system: MDA-MB-231; assay: Cytotoxicity against human MDA-MB-231 cells assessed as cell viability measured after 48 hrs by using PrestoBlue cell viability assay; type: functional; procedure, shortened: as §4
[12] = test system: JIMT-1; assay: Cytotoxicity against human JIMT-1 cells assessed as cell death measured after 48 hrs; type: functional; procedure, shortened: as §1
[13] = test system: HepG2; assay: Cytotoxicity against human HepG2 cells assessed as elimination of cells at 6 uM measured after 48 hrs by using PrestoBlue cell viability assay; type: functional; procedure, shortened: as §4
[14] = test system: OVCAR-3; assay: Cytotoxicity against human OVCAR-3 cells assessed as elimination of cells at 6 uM measured after 48 hrs by using PrestoBlue cell viability assay; type: functional
Procedure, shortened: (§5)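 OVCAR-3 in RPMI with 10% FBS, 0.01 mg/mL insulin and penicillin/streptomycin, seeded at 7500 cells/well. After 24 h, exposed 48 h to increasing drug concentrations (30 mM stock). PrestoBlue 10% v/v, 40-45 min, fluorescence ex 560/em 590 nm, blank-subtracted, relative to vehicle. Two experiments, five wells per concentration.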

[15] = test system: BT-474; assay: Cytotoxicity against human BT-474 cells assessed as cell death measured after 48 hrs; type: functional; procedure, shortened: as §2
[16] = test system: OVCAR-3; assay: Cytotoxicity against human OVCAR-3 cells assessed as cell viability measured after 48 hrs by using PrestoBlue cell viability assay; type: functional; procedure, shortened: as §5
[17] = test system: MIA PaCa-2; assay: Cytotoxicity against human MIAPaCa-2 cells assessed as cell death at 6 to 10 uM measured after 48 hrs; type: functional, cell-based; details: dose 6-10 µM; procedure, shortened: as §3
[18] = Cytotoxicity against human HEY C2 cells assessed as cell viability measured after 48 hrs by using PrestoBlue cell viability assay; type: functional; procedure, shortened: as §4
[19] = test system: DU-145; assay: Cytotoxicity against human DU-145 cells assessed as cell death at 6 to 10 uM measured after 48 hrs; type: functional, cell-based; details: dose 6-10 µM; procedure, shortened: as §1
[20] = Potency index, ratio of monobasic GAEL IC50 to test compound IC50 for cytotoxicity against human MIAPaCa-2 cells assessed as cell death measured after 48 hrs; type: functional, MIA PaCa-2
[21] = test system: MIA PaCa-2; assay: Cytotoxicity against human MIA PaCa-2 cells assessed as cell death measured after 48 hrs; type: functional; procedure, shortened: as §3
[22] = test system: DU-145; assay: Cytotoxicity against human DU-145 cells assessed as cell death at 4 to 8 uM measured after 48 hrs in presence of MX1013 pan-caspase inhibitor; details: dose 4-8 µM
[23] = test system: BXPC-3; assay: Cytotoxicity against human BXPC-3 cells assessed as cell viability measured after 48 hrs by using PrestoBlue cell viability assay; type: functional; procedure, shortened: as §4
[24] = Potency index, ratio of monobasic GAEL IC50 to test compound IC50 for cytotoxicity against human DU-145 cells assessed as cell death measured after 48 hrs; type: functional
[25] = Potency index, ratio of monobasic GAEL IC50 to test compound IC50 for cytotoxicity against human JIMT-1 cells assessed as cell death measured after 48 hrs; type: functional

Compound	CC50 [7]	CC50 [12]	CC50 [15]	Ratio IC50 [20]	CC50 [21]	Ratio IC50 [24]	Ratio IC50 [25]	further results
COc1cccc2c1C(=O)c1c(O)c3c(c(O)c1C2=O)C[C@@](O)(C(=O)CO)C[C@@H]3O[C@H]1C[C@H](N)[C@H](O)[C@H](C)O1								Activity [1]: inactive; Activity [2]: inactive; Activity [3]: inactive; Activity [4]: inactive
CCCCCCCCCCCCCCCCOC[C@H](CO[C@@H]1O[C@H](CN)[C@H](N)[C@H](O)[C@H]1N)OC	3.3 µM	3.8 µM	5.6 µM	2	4.5 µM	2	2	Activity [5]: Active; Activity [6]: Active; CC50 [8]: 3.6 µM; CC50 [9]: 3.1 µM; Activity [10]: 100%; CC50 [11]: 6.5 µM; Activity [13]: 100%; Activity [14]: 100%; CC50 [16]: 2.6 µM; Activity [17]: Active; CC50 [18]: 5.5 µM; Activity [19]: Active; Activity [22]: Active; CC50 [23]: 2.6 µM
CCCCCCCCCCCCCCCCOC[C@H](CO[C@H]1O[C@H](CO)[C@H](N)[C@H](O)[C@H]1N)OC	6.3 µM	5 µM	> 10 µM		6.5 µM			
CCCCCCCCCCCCCCCCOC[C@H](CO[C@@H]1O[C@H](CN)[C@H](O)[C@H](O)[C@H]1N)OC	6.6 µM	5.7 µM	6.4 µM	1.5	7.5 µM	1.5	1.5	
CCCCCCCCCCCCCCCCOC[C@H](CN)O[C@@H]1O[C@H](CO)[C@H](N)[C@H](O)[C@H]1N	> 10 µM	8.9 µM	> 10 µM		7.4 µM			
CCCCCCCCCCCCCCCCOC[C@H](CO[C@@H]1O[C@H](CO)[C@H](N)[C@H](O)[C@H]1N)OC	6.6 µM	5.8 µM	> 10 µM		7.8 µM			
CCCCCCCCCCCCCCCCOC[C@H](CN)O[C@H]1O[C@H](CO)[C@H](N)[C@H](O)[C@H]1N	8.2 µM	6.3 µM	7.4 µM		8.1 µM			
CCCCCCCCCCCCCCCCOC[C@H](CO[C@H]1O[C@H](CO)[C@H](O)[C@H](O)[C@H]1N)OC	10.9 µM	9.9 µM	> 20 µM		10 µM			
CCCCCCCCCCCCCCCCOC[C@H](CO[C@H]1O[C@H](CN)[C@H](O)[C@H](O)[C@H]1N)OC	5.5 µM	4.9 µM	6.9 µM	1.5	6.6 µM	1.5	1.5	
CCCCCCCCCCCCCCCCOC[C@H](CO[C@H]1O[C@H](CN)[C@H](N)[C@H](O)[C@H]1N)OC	6.7 µM	5.4 µM	8 µM		5.3 µM			
